ChEMBL document CHEMBL4376840, “Application of Fluorine- and Nitrogen-Walk Approaches: Defining the Structural and Functional Diversity of 2-Phenylindole Class of Cannabinoid 1 Receptor Positive Allosteric Modulators” (J Med Chem, 2020)
Calls of active or inactive are those of the source.

Key:
[1] = tested on: Mus musculus; experiment: Antiallodynic activity in ip dosed CFA-induced mechanical allodynia CD1 mouse model assessed as increase in ipsilateral paw withdrawal threshold measured every 3 hrs for 2 days post treatment by Von Frey test; type: functional, organism-based
Procedure, shortened: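 Mice received CFA injection into one paw. Mechanical paw withdrawal thresholds were measured in the injected (ipsilateral) and contralateral paws after i.p. compound at 0.1, 0.3, 1, 3, 10 or 30 mg/kg, compared with vehicle-treated groups at the same times.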

[2] = target: T1, Cannabinoid receptor 1 (Homo sapiens, UniProt P21554); experiment: Positive allosteric modulatory activity at human CB1R expressed in CHO-K1 cells assessed as increase in CP55940-induced beta-arrestin2 recruitment after 90 mins in presence of CP55940 at EC20 concentration by pathhunter beta-arrestin assay relative to control; type: cell-based
Procedure, shortened: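 Read-out was chemiluminescent β-arrestin2 recruitment, fit with a 4-parameter regression. n = 1–3 independent experiments in duplicate.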

[3] = target: T1, Cannabinoid receptor 1; experiment: Allosteric agonist activity at human CB1R expressed in CHO-K1 cells assessed as inhibition of forskolin-induced cAMP accumulation by measuring cAMP accumulation at minimal level at higher concentrations after 90 mins by hit-hunter cAMP assay relative to forskolin; type: functional, cell-based
Procedure, shortened: (§1)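 HitHunter CHO-K1 hCB1R cells (20,000/well) were held overnight in Opti-MEM with 1% FBS. They were then co-treated at 37°C with 10 μM forskolin plus compound alone (0.10 nM – 10 μM) for 90 min. Chemiluminescent cAMP detection followed (two 60-min room-temperature steps). Data as % forskolin, variable-slope 4-parameter fit; Emin is the lower plateau. n ≥ 6, triplicate.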

[4] = target: Cannabinoid receptor 1 (Rattus norvegicus) (UniProt P20272); experiment: (§2) Positive allosteric modulatory activity at N-terminal GFP-tagged rat CB1R receptor expressed in HEK293 cells assessed as increase in CP55940-induced inhibition of forskolin-induced cAMP accumulation by measuring Emax for cAMP accumulation at low concentration of CP55940 at 0.1 microM after 30 mins by TR-FRET assay relative to forskolin; type: functional, cell-based
[5] = target: T1, Cannabinoid receptor 1; experiment: Positive allosteric modulatory activity at human CB1R expressed in CHO-K1 cells assessed as maximal increase in CP55940-induced beta arrestin2 recruitment after 90 mins in presence of 100 nM CP55940 by pathhunter beta-arrestin assay relative to CP55940; type: cell-based
[6] = target: Cannabinoid receptor 1 (Rattus norvegicus) (UniProt P20272); experiment: as §2, with “concentrations” for “concentration”, “0.03” for “0.1”; type: functional, cell-based
[7] = target: T1, Cannabinoid receptor 1; experiment: Allosteric agonist activity at human CB1R expressed in CHO-K1 cells assessed as inhibition of forskolin-induced cAMP accumulation after 90 mins by hit-hunter cAMP assay; type: functional, cell-based; procedure, shortened: as §1
[8] = target: Cannabinoid receptor 1 (Rattus norvegicus, UniProt P20272); experiment: Allosteric agonist activity at N-terminal GFP-tagged rat CB1R expressed in HEK293 cells assessed as inhibition of forskolin-induced cAMP production after 30 min by TR-FRET assay; type: functional, cell-based
Procedure, shortened: (§3)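 HEK293 cells stably expressing N-terminal GFP-tagged rat CB1R were trypsin-EDTA dissociated and resuspended in HBSS with 0.1% BSA and 0.5mM IBMX at 500 cells/well. Cells got 5μM forskolin plus compound (1 pM – 10 μM) alone for 30 min. 4-parameter fit; Emin is the lower plateau. n ≥ 3, triplicate.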

[9] = tested on: Mus musculus; experiment: Antiallodynic activity against CFA-induced mechanical allodynia CD1 mouse model assessed as increase in ipsilateral paw withdrawal threshold at 30 mg/kg, ip after […] post treatment by Von Frey test; type: functional, organism-based
[10] = Toxicity in C57BL/6 mouse assessed as catalepsy at 0.1 to 10 mg/kg, ip after 5 mins by bar holding assay; type: organism-based; conditions: in vivo
Procedure, shortened: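 Male C57BL/6 mice were given 0.1 – 10 mg/kg compound or vehicle (1:1:18 ethanol:cremaphor:saline). Catalepsy was assessed at 5 min as % MPE with a 60 sec maximum. n = 5–6.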

[11] = target: T1, Cannabinoid receptor 1; experiment: Positive allosteric modulatory activity at human CB1R expressed in CHO-K1 cells assessed as increase in CP55940-induced beta arrestin2 recruitment after 90 mins in presence of 100 nM CP55940 by pathhunter beta-arrestin assay; type: cell-based
[12] = target: Cannabinoid receptor 1 (Rattus norvegicus) (UniProt P20272); experiment: Positive allosteric modulatory activity at N-terminal GFP-tagged rat CB1R receptor expressed in HEK293 cells assessed as downward shift in CP55940 dependent concentration response curve for inhibition of forskolin-induced cAMP accumulation after 30 mins by TR-FRET assay; type: functional, cell-based
[13] = target: T1, Cannabinoid receptor 1; experiment: Positive allosteric modulatory activity at human CB1R expressed in CHO-K1 cells assessed as increase in CP55940-induced inhibition of forskolin-induced cAMP accumulation by measuring cAMP accumulation at minimal level at higher concentration after 90 mins in presence of 100 nM CP55940 by hit-hunter cAMP assay relative to forskolin; type: functional, cell-based
Procedure, shortened: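 Uses the HitHunter CHO-K1 hCB1R cAMP set-up above. […] Data normalized to % forskolin, 4-parameter fit. n ≥ 6, triplicate.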

[14] = target: T1, Cannabinoid receptor 1; experiment: Displacement of [3H]CP55940 from human CB1R receptor expressed in CHO cell membranes after 60 mins by liquid scintillation spectrometry analysis
[15] = target: T1, Cannabinoid receptor 1; experiment: Allosteric agonist activity at human CB1R expressed in CHO-K1 cells assessed as increase in beta arrestin2 recruitment after 90 mins by pathhunter beta-arrestin assay; type: cell-based
Procedure, shortened: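 PathHunter CHO-K1 hCB1R cells (20,000/well) were held overnight in Opti-MEM with 1% FBS. Compound alone (0.10 nM – 10 μM) was given at 37°C for 90 min, then detection solution for 60 min at room temperature and chemiluminescence was read.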

[16] = tested on: Mus musculus; experiment: Antinociceptive activity in C57BL/6 mouse at 3 to 10 mg/kg, ip after 20 mins post treatment by warm water tail-flick assay; type: functional, organism-based
[17] = target: T1, Cannabinoid receptor 1; experiment: Positive allosteric modulatory activity at human CB1R expressed in CHO-K1 cells assessed as increase in CP55940-induced inhibition of forskolin-stimulated cAMP production after 30 mins in presence of CP55940 at EC20 concentration by hit-hunter cAMP assay; type: functional, cell-based
Procedure, shortened: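 Read-out was chemiluminescent cAMP detection, fit with a variable-slope 4-parameter regression. n = 1–3 independent experiments in duplicate.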

[18] = target: Cannabinoid receptor 1 (Rattus norvegicus) (UniProt P20272); experiment: as §2, with “0.001” for “0.1”; type: functional, cell-based
[19] = tested on: Mus musculus; experiment: Antiallodynic activity against CFA-induced mechanical allodynia CD1 mouse model assessed as increase in ipsilateral paw withdrawal threshold at 30 mg/kg, ip by Von Frey test; type: functional, organism-based; conditions: TDE = time-dependent effect
Procedure, shortened: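 Time course in the CFA model at 30 mg/kg i.p. Ipsilateral and contralateral mechanical paw withdrawal thresholds were followed from 30 min to 4 h post-injection in wild-type and CB1 knockout mice. Compared with vehicle by ANOVA and Bonferroni post hoc tests.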

[20] = buffer, pH 7.4, 2 h
[21] = target: Cannabinoid receptor 1 (Rattus norvegicus) (UniProt P20272); experiment: Allosteric agonist activity at N-terminal GFP-tagged rat CB1R expressed in HEK293 cells assessed as inhibition of forskolin-induced cAMP production by measuring cAMP accumulation at minimal level at higher concentrations after 30 min by TR-FRET assay relative to forskolin; type: functional, cell-based; procedure, shortened: as §3
[22] = target: T1, Cannabinoid receptor 1; experiment: Positive allosteric modulation activity at human CB1 receptor expressed in CHO cell membranes assessed as increase in [3H]CP55940 binding at 1 uM measured after 90 mins in presence of [35S]GTPgammaS by liquid scintillation analysis; type: functional

T1 sequence (P21554 whole entry): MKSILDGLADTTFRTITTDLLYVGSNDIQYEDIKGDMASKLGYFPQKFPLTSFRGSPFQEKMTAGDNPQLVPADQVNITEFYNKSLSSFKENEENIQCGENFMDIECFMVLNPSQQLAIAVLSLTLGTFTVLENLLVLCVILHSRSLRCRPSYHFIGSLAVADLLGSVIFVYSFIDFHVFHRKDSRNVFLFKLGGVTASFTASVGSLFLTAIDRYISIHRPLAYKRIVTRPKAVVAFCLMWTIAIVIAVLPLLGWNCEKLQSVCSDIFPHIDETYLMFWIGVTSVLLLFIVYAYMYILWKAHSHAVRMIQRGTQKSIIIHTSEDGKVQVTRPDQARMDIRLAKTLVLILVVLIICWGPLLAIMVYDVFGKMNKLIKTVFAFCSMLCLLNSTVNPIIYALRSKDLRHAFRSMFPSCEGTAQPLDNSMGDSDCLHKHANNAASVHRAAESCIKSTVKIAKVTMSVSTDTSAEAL
Chain of Cannabinoid receptor 1 (Rattus norvegicus) (P20272 whole entry): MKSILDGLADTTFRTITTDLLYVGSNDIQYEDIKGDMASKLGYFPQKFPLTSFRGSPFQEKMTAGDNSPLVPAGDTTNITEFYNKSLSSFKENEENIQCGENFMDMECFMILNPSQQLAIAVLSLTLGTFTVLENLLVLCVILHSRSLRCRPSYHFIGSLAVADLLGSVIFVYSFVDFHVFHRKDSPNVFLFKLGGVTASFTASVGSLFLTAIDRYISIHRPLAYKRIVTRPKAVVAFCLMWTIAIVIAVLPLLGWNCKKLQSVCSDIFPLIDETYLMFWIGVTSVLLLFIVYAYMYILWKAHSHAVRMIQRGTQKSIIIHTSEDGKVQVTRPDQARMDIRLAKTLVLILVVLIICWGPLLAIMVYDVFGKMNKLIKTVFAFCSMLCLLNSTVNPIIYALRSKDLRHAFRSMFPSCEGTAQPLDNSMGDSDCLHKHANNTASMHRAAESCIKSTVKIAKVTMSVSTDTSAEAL
Chain of Cannabinoid receptor 1 (Rattus norvegicus, UniProt P20272) (P20272 whole entry): as above

Row | SMILES | Activity [1] | Emax [2] | Emin [3] | Emax [4] | Emax [5] | Emax [6] | EC50 [7] | EC50 [8] | Activity [9] | Activity [10] | EC50 [11] | Activity [12] | Emin [13] | Ki [14] | EC50 [15] | Activity [16] | EC50 [17] | Emax [18] | Activity [19] | Kinetic_solubility [20] | other results
1 | O=[N+]([O-])CC(c1ccccc1F)c1c(-c2cccc(F)c2)[nH]c2cc(F)ccc12 (centres undefined) | Dose-dependent effect | 71% | 4.2% | 46% | 130% | 58% | 4.3 nM | 27 nM | Active | Non-Toxic | 190 nM | Dose-dependent effect | 9% | 88 nM | 1600 nM | Active | 28 nM | 76% | Tde | 1.56 µM | Emin [21]: 32%; Activity [22]: Active
2 | O=[N+]([O-])CC(c1ccccc1F)c1c(-c2cccc(F)c2)[nH]c2c(F)cccc12 (centres undefined) | Dose-dependent effect | 82% | 18% | 52% | 130% | 63% | 3.9 nM | 26 nM | Active | Non-Toxic | 3500 nM | Dose-dependent effect | 10% | 94 nM | > 10000 nM | Active | 9.1 nM | 74% | Tde | 1.56 µM | Emin [21]: 30%; Activity [22]: Active
